Bioassay records from PubChem.
Rows were chosen to be rich in hits. Some 1.6% of all compounds tested hit in one or more screens of this group.
MBD2 DNA inh – blocks human MBD2 binding to methylated DNA. Q9UBB5. 370,000 tested, 0.31% active. inhibition, % at 4.4 µM. TR-FRET, MBD2 binding to methylated oligonucleotide; in the data active means inhibition above about 13%
TDP2 inh – blocks human TDP2 phosphodiesterase activity; O95551; recombinant TDP2, T5PNP hydrolysis, p-nitrophenol absorbance 415 nm; inhibition, % at 12.8 µM; 370,000 tested, 0.34% active; AID 720702;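 active means inhibition above the mean of all tested compounds plus 3 SD, set per campaign, cut at about 25% in these data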;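 further: 0% = DMSO with enzyme and 100% = buffer with substrate but no TDP2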
Target sequence (O95551 whole entry, looked up): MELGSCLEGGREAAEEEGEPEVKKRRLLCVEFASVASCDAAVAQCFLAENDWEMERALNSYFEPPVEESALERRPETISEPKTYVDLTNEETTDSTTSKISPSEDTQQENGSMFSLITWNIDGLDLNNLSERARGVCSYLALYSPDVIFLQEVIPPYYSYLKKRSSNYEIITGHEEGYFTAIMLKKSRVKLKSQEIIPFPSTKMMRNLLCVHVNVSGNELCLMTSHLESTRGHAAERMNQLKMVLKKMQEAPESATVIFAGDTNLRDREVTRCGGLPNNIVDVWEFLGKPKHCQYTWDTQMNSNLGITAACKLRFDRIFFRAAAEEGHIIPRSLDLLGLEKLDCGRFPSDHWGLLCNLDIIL
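Test system: human TDP2 enzyme; Input: 120 nM TDP2 per well; Buffer or medium: Mg2+-containing Tris-HCl buffer, pH 7.5; Reagent: 5 mM T5PNP; Dosing: 12.8 µM single point, 1% DMSO; Incubation: reaction 2 h, 37 °C; Detection: p-Nitrophenol epi absorbance; Read-out: % inhibition relative to enzyme-containing and enzyme-free wells; Replicates: single well per compound.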
LEDGF integ inh – blocks HIV-1 LEDGF/p75-dependent DNA integration. TR-FRET IN-LEDGF/p75 DNA integration, Eu/Cy5. inhibition, % at 3.7 µM. 370,000 tested, 0.64% active;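 active means inhibition above the screen-wide mean plus 3 SD, cut at about 13% in these data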;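 further: signal is the Cy5 over europium emission ratio at 671 and 618 nm; 0% = plate median of compound wells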
UHRF1 binding – human UHRF1 methylated DNA binding inhibitors. Q96T88. 370,000 tested, 0.75% active. UHRF1 binding to methylated oligo, TR-FRET. inhibition, % at 4.4 µM; in the data active means inhibition above about 21%;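 further: UHRF1 SRA domain binding a hemimethylated CpG hairpin DNA probe; 0% = median of test compound wells and 100% = reference inhibitor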
* marks the source's active call; other numbers are inactive results.

`Cc1ccc2nc(-c3ccc(NC(=O)C(C)N4C(=O)c5ccccc5C4=O)cc3)sc2c1` (stereo not given) gave MBD2 DNA inh 1, TDP2 inh 3, LEDGF integ inh 2 and UHRF1 binding -2.
Screening Cc1sc2ncn(CC(=O)N3CCOCC3)c(=O)c2c1-c1ccccc1 returned MBD2 DNA inh -2, TDP2 inh 7, LEDGF integ inh 2 and UHRF1 binding -1.
Screening Cc1ccc(C2=N/C(=C\c3coc4ccccc4c3=O)C(=O)O2)cc1 returned MBD2 DNA inh -2, TDP2 inh 3, LEDGF integ inh 40* and UHRF1 binding 4.
`COc1ccc(-n2nnnc2SC(C)C(N)=O)cc1` (stereo not given) gave MBD2 DNA inh -3, TDP2 inh -6, LEDGF integ inh -2 and UHRF1 binding 1.
Oc1c(Cl)cc(Cl)cc1C=Nc1ccc(N2CCOCC2)cc1 was read as MBD2 DNA inh 3, TDP2 inh 22, LEDGF integ inh 6 and UHRF1 binding 3.
Screening Cc1ccc2cccc(OCc3cccc([N+](=O)[O-])c3)c2n1 returned MBD2 DNA inh 1, TDP2 inh 12, LEDGF integ inh 3 and UHRF1 binding 3.
Screening O=C(CCC1CCCCC1)Nc1nncs1 returned MBD2 DNA inh -4, TDP2 inh 4, LEDGF integ inh -1 and UHRF1 binding 26*.
Screening CCN(CC)S(=O)(=O)c1ccc(N2CCCC2)c(NC(=O)c2nn(C)c(=O)c3ccccc23)c1 returned MBD2 DNA inh 0, TDP2 inh 10, LEDGF integ inh 4 and UHRF1 binding 0.
CCOc1ccc2c(c1)[nH]c(=S)n2C was read as MBD2 DNA inh -1, TDP2 inh 13, LEDGF integ inh -1 and UHRF1 binding 39*.
O=C1NCCCC2c3cc(O)c4ccccc4c3OC12N1CCCCC1 (stereo not given) was read as MBD2 DNA inh -3, TDP2 inh 57*, LEDGF integ inh 13 and UHRF1 binding 4.
CC(=O)Nc1cc2c(cc1Cl)-c1ccc(F)cc1C2O (stereo not given) was read as MBD2 DNA inh -1, TDP2 inh -5, LEDGF integ inh -1 and UHRF1 binding -3.
Screening CCOC(=O)c1nc2cc3n(c(CC(C)C)c-2c1C)CC(C)=C3C returned MBD2 DNA inh -4, TDP2 inh 5, LEDGF integ inh -1 and UHRF1 binding -5.
CCCCCCCCN1C(=O)[C@@H](CC(=O)NCCCN2CCCC2=O)C[C@@]2(C(=O)OC)C1=C[C@H](C(C)(C)C)O[C@@H]2C was read as MBD2 DNA inh -1, TDP2 inh -4, LEDGF integ inh 4 and UHRF1 binding 35*.
Screening C=CCn1c(CNS(=O)(=O)c2ccc(F)cc2)n[nH]c1=S returned MBD2 DNA inh -1, TDP2 inh -13, LEDGF integ inh -7 and UHRF1 binding 42*.
For Cc1n[nH]c(C)c1CCNC(=O)C1CCC(=O)N(CCc2cccc(F)c2)C1 (stereo not given) the results were MBD2 DNA inh 3, TDP2 inh -4, LEDGF integ inh -2 and UHRF1 binding 22*.
For O=C(O)C1CCN(C(=O)c2cccc3ccccc23)CC1 the results were MBD2 DNA inh -5, TDP2 inh 4, LEDGF integ inh -1 and UHRF1 binding 30*.
C=CCNC(=O)c1ccc(-n2cccc2)cc1 was read as MBD2 DNA inh 11, TDP2 inh -2, LEDGF integ inh 2 and UHRF1 binding 24*.
Screening Cc1[nH]n(-c2ccccc2)c(=O)c1C(c1ccccc1[N+](=O)[O-])C(C#N)C#N (stereo not given) returned MBD2 DNA inh -3, TDP2 inh 75*, LEDGF integ inh 7 and UHRF1 binding 0.
CCC(=O)N(Cc1cc(=O)[nH]c2ccccc12)c1ccccc1C was read as MBD2 DNA inh 2, TDP2 inh 1, LEDGF integ inh 0 and UHRF1 binding 38*.
For c1ccc(CN2CCN(c3nc(-c4ccccc4)nc4ccccc34)CC2)cc1 the results were MBD2 DNA inh 7, TDP2 inh -1, LEDGF integ inh -1 and UHRF1 binding 21*.
CCN(CCCn1c(=S)[nH]c2ncccc2c1=O)c1ccccc1 was read as MBD2 DNA inh 2, TDP2 inh -7, LEDGF integ inh 2 and UHRF1 binding 2.
`CCOC(=O)C1CCCN(Cc2cc(=O)oc3cc(C)c(C(C)C)cc23)C1` (stereo not given) gave MBD2 DNA inh -1, TDP2 inh -11, LEDGF integ inh 0 and UHRF1 binding 26*.
Screening CC(C)c1ccc(C(C(C(=O)c2ccccc2)N2CCOCC2)N2CCOCC2)cc1 (stereo not given) returned MBD2 DNA inh 5, TDP2 inh 6, LEDGF integ inh -1 and UHRF1 binding 47*.
`O=C(CS(=O)(=O)Cc1ccccc1)Nc1nc2c(s1)CCCC2` gave MBD2 DNA inh -1, TDP2 inh -12, LEDGF integ inh -1 and UHRF1 binding -2.
Cc1ccc(CNCCNCCO)s1 was read as MBD2 DNA inh 12, TDP2 inh -11, LEDGF integ inh -4 and UHRF1 binding 22*.
`COc1ccc(CNC(=S)Nc2ccc(S(N)(=O)=O)cc2)cc1` gave MBD2 DNA inh 2, TDP2 inh 43*, LEDGF integ inh -5 and UHRF1 binding 0.
Screening Cc1nc(-c2ccccc2)sc1-c1ccn[nH]1 returned MBD2 DNA inh -1, TDP2 inh -14, LEDGF integ inh 3 and UHRF1 binding 3.
For Cc1ccc(OCC(O)Cn2c(N3CCCCC3)nc3c2c(=O)[nH]c(=O)n3C)cc1 (stereo not given) the results were MBD2 DNA inh 1, TDP2 inh 7, LEDGF integ inh -2 and UHRF1 binding 0.
`Cc1ccc(-c2cnc(NC(=O)c3cccc(Br)c3)s2)c(C)c1` gave MBD2 DNA inh 13, TDP2 inh 6, LEDGF integ inh -2 and UHRF1 binding 26*.
Screening C/C(=N\Nc1ccc(C(=O)O)cc1)c1ccc(Br)cc1 returned MBD2 DNA inh 8, TDP2 inh 19, LEDGF integ inh 0 and UHRF1 binding 22*.
CC(C)CNC(=O)C1(C)CCN1C(=O)c1ccc(C(C)(C)C)cc1 (stereo not given) was read as MBD2 DNA inh 2, TDP2 inh 1, LEDGF integ inh 0 and UHRF1 binding 1.
`CC(NC(=O)CCc1nnc(-c2ccc(-c3ccccc3)cc2)o1)c1nc2ccccc2[nH]1` (stereo not given) gave MBD2 DNA inh 1, TDP2 inh 1, LEDGF integ inh -4 and UHRF1 binding 23*.
CN1C(=O)C(=C2CCCCCC2)SC1=S was read as MBD2 DNA inh 7, TDP2 inh -2, LEDGF integ inh 4 and UHRF1 binding 0.
For CC(=O)Nc1cccc(C(=O)Nc2cccc3ncccc23)c1 the results were MBD2 DNA inh -5, TDP2 inh -7, LEDGF integ inh -1 and UHRF1 binding -2.
